According to ChEMBL document CHEMBL1146866, “Structural determinants for the membrane interaction of novel bioactive undecapeptides derived from gaegurin 5” (J Med Chem, 2006):
pIC50: −log10 of the molar value. Where a SMILES comes first, the peptide text is derived from it.

What was measured:
NCI-H630 = test: Antitumor activity against human NCI-H630 cell line; type: functional, cell-based
PC-3 = test: Antitumor activity against human PC3 cell line; type: functional, cell-based
SK-MEL-2 = test: Antitumor activity against human SK-MEL-2 cell line; type: functional, cell-based
SK-OV-3 = test: Antitumor activity against human SKOV3 cell line; type: functional, cell-based
A498 = test: Antitumor activity against human A498 cell line
A549 = test: Antitumor activity against human A549 cell line
HCT-116 = test: Antitumor activity against human HCT116 cell line; type: functional, cell-based
MCF7 = test: Antitumor activity against human MCF7 cell line; type: functional, cell-based
MKN-45 = test: Antitumor activity against human MKN45 cell line; type: functional, cell-based
MCF10 = test: Antitumor activity against human MCF10a cell line
RBCs [1] = test: Hemolytic activity against human red blood cells at 100 ug/ml; type: functional, Erythrocyte
In short: (§1)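 Human erythrocytes exposed to peptide. Hemolysis expressed as % relative to lysis by 0.2% Triton X-100.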

RBCs [2] = test: Hemolytic activity against human red blood cells at 200 ug/ml; type: functional, Erythrocyte; in short: as §1
RBCs [3] = test: Hemolytic activity against human red blood cells at 300 ug/ml; type: functional, Erythrocyte; in short: as §1
RBCs [4] = test: Hemolytic activity against human red blood cells at 400 ug/ml; type: functional, Erythrocyte; in short: as §1

Compound | IC90 (NCI-H630) | IC90 (PC-3) | IC90 (SK-MEL-2) | pIC50 (SK-OV-3) | IC90 (SK-OV-3) | IC90 (A549) | IC90 (HCT-116) | IC90 (MCF7; read-out: IC90) | IC90 (MKN-45) | pIC50 (NCI-H630) | pIC50 (PC-3) | pIC50 (A498) | pIC50 (A549) | pIC50 (HCT-116) | pIC50 (MCF7) | pIC50 (MKN-45) | Activity (RBCs [1]) | Activity (RBCs [2]) | Activity (RBCs [3]) | Activity (RBCs [4]) | further results
CC(=O)O[C@H]1C(=O)[C@@]2(C)[C@H]([C@H](OC(=O)c3ccccc3)[C@]3(O)C[C@H](OC(=O)[C@H](O)[C@@H](NC(=O)c4ccccc4)c4ccccc4)C(C)=C1C3(C)C)[C@]1(OC(C)=O)CO[C@@H]1C[C@@H]2O [PACLITAXEL] | 0.372 µM | 0.832 µM | 0.037 µM | 8.30 | 0.071 µM | 0.041 µM | 0.008 µM | 0.015 µM | 0.204 µM |  |  |  |  |  |  |  |  |  |  |  | IC90 (A498): 0.229 µM
H-FLGALFKWASK-OH | 117 µM | 195 µM |  | 3.93 | 166 µM |  | 170 µM | 229 µM | 151 µM | 3.99 | 3.86 | 3.77 | 3.48 | 3.94 | 3.80 | 3.95 | 6.21% | 6.36% | 6.36% | 6.67% | pIC50 (MCF10): 3.46
H-FLGALFKVASKVL-OH |  |  |  |  |  |  |  |  |  |  |  |  |  |  |  |  | 25.8% |  |  |  | 
H-FLGALFKVASK-OH |  |  |  |  |  |  |  |  |  |  |  |  |  |  |  |  | 6.06% | 6.06% | 6.06% | 6.21% | 

Continued, in another order:

IC90 (NCI-H630) | IC90 (PC-3) | IC90 (SK-MEL-2) | pIC50 (SK-OV-3) | IC90 (SK-OV-3) | IC90 (A549) | IC90 (HCT-116) | IC90 (MCF7; read-out: IC90) | IC90 (MKN-45) | pIC50 (NCI-H630) | pIC50 (PC-3) | pIC50 (A498) | pIC50 (A549) | pIC50 (HCT-116) | pIC50 (MCF7) | pIC50 (MKN-45) | Compound | Activity (RBCs [1]) | Activity (RBCs [2]) | Activity (RBCs [3]) | Activity (RBCs [4]) | further results
25.1 µM | 22.9 µM | 18.2 µM | 4.82 | 23.4 µM | 89.1 µM | 89.1 µM |  | 24 µM | 4.79 | 4.77 | 4.27 | 4.24 | 4.35 | 4.14 | 4.86 | CC[C@H](C)[C@H](NC(=O)[C@H](C)NC(=O)[C@H](CS)NC(=O)[C@H](CCCCN)NC(=O)[C@@H](NC(=O)[C@H](CO)NC(=O)[C@@H]1CCCN1C(=O)[C@H](CC(C)C)NC(=O)[C@@H](NC(=O)[C@H](CCCCN)NC(=O)[C@H](CO)NC(=O)[C@H](C)NC(=O)[C@@H](NC(=O)[C@H](CCCCN)NC(=O)[C@H](Cc1ccccc1)NC(=O)[C@H](CC(C)C)NC(=O)[C@H](C)NC(=O)CNC(=O)[C@H](CC(C)C)NC(=O)[C@@H](N)Cc1ccccc1)C(C)C)C(C)C)C(C)C)C(=O)N[C@H](C(=O)N[C@@H](CCCCN)C(=O)N[C@@H](CCCCN)C(=O)N[C@@H](CS)C(=O)O)[C@@H](C)O (H-FLGALFKVASKVLPSVKCAITKKC-OH) | 6.8% |  |  |  | pIC50 (SK-MEL-2): 4.73; IC90 (MCF7): 93.3 µM
81.3 µM | 112 µM | 46.8 µM | 4.15 | 89.1 µM | 102 µM | 56.2 µM | 110 µM | 85.1 µM | 4.23 | 4.02 | 4.25 | 4.09 | 4.63 | 4.22 | 4.20 | H-FLGWLFKVASK-OH | 6.52% | 6.82% | 7.12% | 9.24% | pIC50 (SK-MEL-2): 4.63; pIC50 (MCF10): 3.62; IC90 (A498): 83.2 µM
